Molecules are shown by their SMILES.

The results in this text go back to PubChem BioAssay AID2632 (Broad Institute, 2010).

This assay concerns T. cruzi in NIH3T3, immunofluorescence replication, 4 d. The experiment in a line: T. cruzi intracellular replication inhibition, static vs lytic, late-stage follow-up, mechanism study for T. cruzi infection inhibitor project, imaging, immunofluorescence, NIH3T3 host cells (AID 2632). The conditions noted are these: stronger effect = lower value. The method in brief:
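Test system: NIH3T3 host cells infected with Trypanosoma cruzi. Probe or stimulus: trypomastigotes, MOI 100:1. Compound: single dose per compound at tenfold its IC50. Incubation: 2 h parasite infection, then 4-day compound exposure. Measured by: immunofluorescence imaging with anti-T. cruzi antibody and DAPI. Read-out basis: percent of 50 infected cells holding more than 4 amastigotes.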

As for `CC(C)=CCCC(C)CN(C)CCc1ccccn1` (configuration not stated), the percent infected cells with replication (at 0.83 µM) is 2%.

For `CCn1ncc(CN2CCCC(C(=O)c3cccc(OC(C)C)c3)C2)c1C` (configuration not stated), the percent infected cells with replication (at 0.32 µM) is 2%.

As for `COc1ccccc1/C=C/C(=O)OCCCN(C)C`, the percent infected cells with replication (at 7.93 µM) is 6%.

Regarding `O=S(=O)(NCC(c1cccnc1)N1CCN(c2ccc(F)cc2)CC1)c1ccccc1` (configuration not stated), where the note is “at 0.66 µM”, the percent infected cells with replication is 0%.

Take `CCOc1ccc2oc(=O)cc(CN3CCN(Cc4ccccc4)CC3)c2c1`: for the setting “at 2.16 µM”, the percent infected cells with replication was 0%.

As for `O=C(Cc1cn(Cc2cccc(Cl)c2)c2ccccc12)N1CCCCCC1`, the percent infected cells with replication (at 17.5 µM) is 2%.

Consider `CC1CCCN(C(=O)Cc2cn(Cc3cccc(Cl)c3)c3ccccc23)C1` (configuration not stated), for which, where the note is “at 17.9 µM”, the percent infected cells with replication was 0%.

For `COC(=O)N/N=C/c1ccc([N+](=O)[O-])o1`, the percent infected cells with replication (at 4.69 µM) is 8%.

On to `CCc1ccc2nc(N(CCN(C)C)C(=O)c3ccc4ncsc4c3)sc2c1`, for which the percent infected cells with replication (at 0.87 µM) is 2%.

Consider `CC(C)Oc1cccc(C(=O)C2CCCN(Cc3cnn(C(C)C)c3)C2)c1` (configuration not stated), for which the percent infected cells with replication (at 0.38 µM) was 0%.

Consider `O=C(NCC1CCCN(Cc2cccc(C(F)(F)F)c2)C1)c1ccc(F)cc1` (configuration not stated), for which the percent infected cells with replication (at 1.11 µM) was 2%.

As to `CC(C)c1cccc(OCCCCN(C)C)c1`, for the setting “at 5.87 µM”, the percent infected cells with replication is 0%.

For `CC1CC(C)CN(CCOCCSc2ccccc2)C1` (configuration not stated), the percent infected cells with replication (at 0.89 µM) was 2%.

`CC(=O)c1cccc(CN2CCCC(CCC(=O)NCc3ccc(F)c(F)c3)C2)c1` (configuration not stated): the percent infected cells with replication (at 0.7 µM) was 8%.

On to `Cc1ccc(NC(=O)CCC(=O)N/N=C/c2ccc([N+](=O)[O-])o2)cc1C`, for which the percent infected cells with replication (at 0.16 µM) was 0%.

Turning to `COc1cc(C(=O)NCCC(C)C)ccc1OCc1ccc(Cl)cc1Cl`, for the setting “at 13 µM”, the percent infected cells with replication is 0%.

Turning to `OC(COc1ccc2ccccc2c1Br)Cn1ccnc1` (configuration not stated), the percent infected cells with replication (at 5.01 µM) was 2%.

As to `Fc1ccc(CCNCc2ccc(Cl)c(Cl)c2)cc1`, under “at 1.22 µM”, the percent infected cells with replication was 0%.

Take `CSc1ccc(CN2CCCC(CNC(=O)c3ccc(F)cc3)C2)cc1` (configuration not stated): the percent infected cells with replication (at 1.2 µM) was 6%.

Turning to `O=C(CNc1cccc2ccccc12)N/N=C/c1ccc([N+](=O)[O-])o1`, the percent infected cells with replication (at 0.64 µM) is 6%.

In the case of `COc1ccc(CCN(C)C(=O)C2CCCN(Cc3ccc(OC)c(OC)c3)C2)cc1OC` (configuration not stated), for the setting “at 1 µM”, the percent infected cells with replication was 6%.

With `CC(C)(C)OC(=O)N/N=C\c1ccc([N+](=O)[O-])s1`, the percent infected cells with replication (at 27 µM) was 2%.

`CN(Cc1ccccc1)C(=O)C1CCCN(Cc2cccc(Cl)c2)C1` (configuration not stated): the percent infected cells with replication (at 1.1 µM) is 0%.

For `CC(C)Oc1cccc(C(=O)C2CCCN(Cc3cnc(N4CCCC4)s3)C2)c1` (configuration not stated), where the note is “at 1.4 µM”, the percent infected cells with replication was 2%.

With `Cc1ccccc1OCCCCCn1ccnc1`, the percent infected cells with replication (at 5.3 µM) is 4%.

Take `COCc1cc(CN2CCCC(CNC(=O)c3ccc(F)cc3)C2)ccc1OC` (configuration not stated): where the note is “at 1.18 µM”, the percent infected cells with replication was 0%.

As for `CCCn1ncc(CN2CCCC(C(=O)c3cccc(OC(C)C)c3)C2)c1C` (configuration not stated), the percent infected cells with replication (at 0.54 µM) is 4%.
